Converted amounts (≈) assume the structure as drawn.
Experiments:
Format in all cases: functional
Lacticaseibacillus casei = assay: Antimicrobial activity against Lactobacillus casei DSM 20011 after 48 hr by agar dilution method; conditions: DSM 20011, 48 h
Summary of the method: (§1)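 Agar dilution on standard plate count agar: 0.5 mL of a 2-fold serial dilution of sample mixed into 9.5 mL medium, poured into Petri dishes, organism streaked on the surface. Incubated at 28 °C (36 and 48 h). MIC is the lowest tested concentration with no visible growth.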

Saccharomycodes ludwigii = assay: Antimicrobial activity against Saccharomycodes ludwigii Diproval 120 after 48 hr by agar dilution method; conditions: Diproval 120, 48 h
Summary of the method: (§2)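 Yeast peptone dextrose agar plates, each holding a 2-fold serial dilution of sample (0.5 mL into 9.5 mL medium). Yeast streaked onto the plates and incubated at 28 °C, read at 36 and 48 h. MIC is the lowest concentration tested showing no growth.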

Saccharomyces cerevisiae [1] = assay: Antimicrobial activity against Saccharomyces cerevisiae Diproval 404 after 48 hr by agar dilution method; conditions: Diproval 404, 48 h; summary of the method: as §2
Saccharomyces cerevisiae [2] = assay: Antimicrobial activity against Saccharomyces cerevisiae Diproval 7070 after 48 hr by agar dilution method; conditions: Diproval 7070, 48 h; summary of the method: as §2
[3] = system: Limosilactobacillus fermentum; assay: Antimicrobial activity against Lactobacillus fermentum DSM 20052 after 48 hr by agar dilution method; conditions: DSM 20052, 48 h; summary of the method: as §1
Aspergillus flavus = assay: Antimicrobial activity against Aspergillus flavus ATCC 11655 after 48 hr by agar dilution method; conditions: ATCC 11655, 48 h
Summary of the method: (§3)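 Fungi tested by agar dilution in malt agar. Serial 2-fold sample dilutions (0.5 mL) were mixed with 9.5 mL medium and plated, then streaked with the organism. Incubation at 28 °C for 36 and 48 h. MIC is the lowest tested concentration without growth.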

Saccharomyces cerevisiae [4] = assay: Antimicrobial activity against Saccharomyces cerevisiae Diproval 9109 after 48 hr by agar dilution method; conditions: Diproval 9109, 48 h; summary of the method: as §2
Saccharomyces cerevisiae [5] = assay: Antimicrobial activity against Saccharomyces cerevisiae Diproval 8167 after 48 hr by agar dilution method; conditions: Diproval 8167, 48 h; summary of the method: as §2
Setophoma terrestris = assay: Antimicrobial activity against Setophoma terrestris ATCC 11321 after 48 hr by agar dilution method; conditions: ATCC 11321, 48 h; summary of the method: as §3
Hanseniaspora osmophila = assay: Antimicrobial activity against Hanseniaspora osmophila CBS 313 after 48 hr by agar dilution method; conditions: CBS 313, 48 h; summary of the method: as §2
Escherichia coli [6] = assay: Antimicrobial activity against Escherichia coli ATCC 35346 after 48 hr by agar dilution method; conditions: ATCC 35346, 48 h; summary of the method: as §1
Bacillus cereus = assay: Antimicrobial activity against Bacillus cereus DSM 345 after 48 hr by agar dilution method; conditions: DSM 345, 48 h; summary of the method: as §1
Candida albicans = assay: Antimicrobial activity against Candida albicans CBS 562 after 48 hr by agar dilution method; conditions: CBS 562, 48 h; summary of the method: as §2
Enterococcus faecalis = assay: Antimicrobial activity against Enterococcus faecalis DSM 2570 after 48 hr by agar dilution method; conditions: DSM 2570, 48 h; summary of the method: as §1
[7] = system: Lacticaseibacillus rhamnosus; assay: Antimicrobial activity against Lactobacillus rhamnosus DSM 20021 after 48 hr by agar dilution method; conditions: DSM 20021, 48 h; summary of the method: as §1
Micrococcus luteus = assay: Antimicrobial activity against Micrococcus luteus DSM 348 after 48 hr by agar dilution method; conditions: DSM 348, 48 h; summary of the method: as §1
Staphylococcus aureus = assay: Antimicrobial activity against Staphylococcus aureus subsp. aureus DSM 346 after 48 hr by agar dilution method; conditions: DSM 346, 48 h; summary of the method: as §1
Bacillus subtilis = assay: Antimicrobial activity against Bacillus subtilis DSM 345 after 48 hr by agar dilution method; conditions: DSM 345, 48 h; summary of the method: as §1
Rhizopus arrhizus = assay: Antimicrobial activity against Rhizopus oryzae ATCC 56536 after 48 hr by agar dilution method; conditions: ATCC 56536, 48 h; summary of the method: as §3
Aspergillus fumigatus = assay: Antimicrobial activity against Aspergillus fumigatus ATCC 1028 after 48 hr by agar dilution method; conditions: ATCC 1028, 48 h; summary of the method: as §3
[8] = system: Hanseniaspora guilliermondii; assay: Antimicrobial activity against Hanseniaspora guilliermondii CBS 465 after 48 hr by agar dilution method; conditions: CBS 465, 48 h; summary of the method: as §2
Aspergillus niger = assay: Antimicrobial activity against Aspergillus niger ATCC 1040 after 48 hr by agar dilution method; conditions: ATCC 1040, 48 h; summary of the method: as §3
Pseudomonas aeruginosa = assay: Antimicrobial activity against Pseudomonas aeruginosa DSM 1117 after 48 hr by agar dilution method; conditions: DSM 1117, 48 h; summary of the method: as §1
Hanseniaspora uvarum [9] = assay: Antimicrobial activity against Hanseniaspora uvarum AP23 after 48 hr by agar dilution method; conditions: Distaam AP23, 48 h; summary of the method: as §2
Escherichia coli [10] = assay: Antimicrobial activity against Escherichia coli DSM 682 after 48 hr by agar dilution method; conditions: DSM 682, 48 h; summary of the method: as §1
[11] = system: Staphylococcus epidermidis; assay: Antimicrobial activity against Staphylococcus epidermidis DSM 1798 after 48 hr by agar dilution method; conditions: DSM 1798, 48 h; summary of the method: as §1
Saccharomyces cerevisiae [12] = assay: Antimicrobial activity against Saccharomyces cerevisiae Diproval 6073 after 48 hr by agar dilution method; conditions: Diproval 6073, 48 h; summary of the method: as §2
Hanseniaspora vineae = assay: Antimicrobial activity against Hanseniaspora vineae CBS 2171 after 48 hr by agar dilution method; conditions: CBS 2171, 48 h; summary of the method: as §2
Bacillus licheniformis = assay: Antimicrobial activity against Bacillus licheniformis DSM 13=ATCC 14580 after 48 hr by agar dilution method; conditions: DSM 13 = ATCC 14580, 48 h; summary of the method: as §1
[13] = system: Lactiplantibacillus plantarum; assay: Antimicrobial activity against Lactobacillus plantarum DSM 20174 after 48 hr by agar dilution method; conditions: DSM 20174, 48 h; summary of the method: as §1
Stutzerimonas stutzeri = assay: Antimicrobial activity against Pseudomonas stutzeri ATCC 962 after 48 hr by agar dilution method; conditions: ATCC 962, 48 h; summary of the method: as §1
Penicillium expansum = assay: Antimicrobial activity against Penicillium expansum ATCC 7861 after 48 hr by agar dilution method; conditions: ATCC 7861, 48 h; summary of the method: as §3
Trichoderma viride = assay: Antimicrobial activity against Hypocrea rufa ATCC 28020 after 48 hr by agar dilution method; conditions: ATCC 28020, 48 h; summary of the method: as §3
[14] = system: Schizosaccharomyces pombe; assay: Antimicrobial activity against Schizosaccharomyces pombe Diproval 106 after 48 hr by agar dilution method; conditions: Diproval 106, 48 h; summary of the method: as §2
Saccharomyces cerevisiae [15] = assay: Antimicrobial activity against Saccharomyces cerevisiae Diproval 2439 after 48 hr by agar dilution method; conditions: Diproval 2439, 48 h; summary of the method: as §2
Hanseniaspora uvarum [16] = assay: Antimicrobial activity against Hanseniaspora uvarum CBS 314 after 48 hr by agar dilution method; conditions: CBS 314, 48 h; summary of the method: as §2

Compound | MIC (Lacticaseibacillus casei) | MIC (Saccharomycodes ludwigii) | MIC (Saccharomyces cerevisiae [1]) | MIC (Saccharomyces cerevisiae [2]) | MIC [3] | MIC (Aspergillus flavus) | MIC (Saccharomyces cerevisiae [4]) | MIC (Saccharomyces cerevisiae [5]) | MIC (Setophoma terrestris) | MIC (Hanseniaspora osmophila) | MIC (Escherichia coli [6]) | MIC (Bacillus cereus) | MIC (Candida albicans) | MIC (Enterococcus faecalis) | MIC [7] | MIC (Micrococcus luteus) | MIC (Staphylococcus aureus) | MIC (Bacillus subtilis) | MIC (Rhizopus arrhizus) | MIC (Aspergillus fumigatus) | also measured
C=C(CCC1(OC)O[C@H]2C[C@H]3[C@@H]4CC[C@H]5C[C@@H](O[C@@H]6O[C@H](CO)[C@H](O[C@@H]7O[C@H](CO)[C@@H](O)[C@H](O[C@@H]8O[C@H](CO)[C@@H](O)[C@H](O)[C@H]8O)[C@H]7O[C@@H]7O[C@H](CO)[C@@H](O)[C@H](O[C@@H]8O[C@H](CO)[C@@H](O)[C@H](O)[C@H]8O)[C@H]7O)[C@H](O)[C@H]6O)[C@H](O)C[C@]5(C)[C@H]4CC[C@]3(C)[C@H]2[C@@H]1C)CO[C@@H]1O[C@H](CO)[C@@H](O)[C@H](O)[C@H]1O (some centres not stated) [Capsicoside E] | 1000 µg/mL (≈ 697 µM) | 50 µg/mL (≈ 34.8 µM) | 50 µg/mL (≈ 34.8 µM) | 50 µg/mL (≈ 34.8 µM) | 1000 µg/mL (≈ 697 µM) | > 1000 µg/mL | 50 µg/mL (≈ 34.8 µM) | 50 µg/mL (≈ 34.8 µM) | 125 µg/mL (≈ 87.1 µM) | 100 µg/mL (≈ 69.7 µM) | 1000 µg/mL (≈ 697 µM) | 1000 µg/mL (≈ 697 µM) | 25 µg/mL (≈ 17.4 µM) | > 1000 µg/mL | 1000 µg/mL (≈ 697 µM) | > 1000 µg/mL | > 1000 µg/mL | > 1000 µg/mL | 125 µg/mL (≈ 87.1 µM) | > 1000 µg/mL | MIC [8]: 50 µg/mL (≈ 34.8 µM); MIC (Aspergillus niger): > 1000 µg/mL; MIC (Pseudomonas aeruginosa): > 1000 µg/mL; MIC (Hanseniaspora uvarum [9]): 25 µg/mL (≈ 17.4 µM); MIC (Escherichia coli [10]): 1000 µg/mL (≈ 697 µM); MIC [11]: > 1000 µg/mL; MIC (Saccharomyces cerevisiae [12]): 50 µg/mL (≈ 34.8 µM); MIC (Hanseniaspora vineae): 50 µg/mL (≈ 34.8 µM); MIC (Bacillus licheniformis): > 1000 µg/mL; MIC [13]: 1000 µg/mL (≈ 697 µM); MIC (Stutzerimonas stutzeri): > 1000 µg/mL; MIC (Penicillium expansum): 1000 µg/mL (≈ 697 µM); MIC (Trichoderma viride): 500 µg/mL (≈ 348 µM); MIC [14]: 100 µg/mL (≈ 69.7 µM); MIC (Saccharomyces cerevisiae [15]): 50 µg/mL (≈ 34.8 µM); MIC (Hanseniaspora uvarum [16]): 25 µg/mL (≈ 17.4 µM)
COC1(CC[C@@H](C)CO[C@@H]2O[C@H](CO)[C@@H](O)[C@H](O)[C@H]2O)O[C@H]2C[C@H]3[C@@H]4CC[C@H]5C[C@@H](O[C@@H]6O[C@H](CO)[C@H](O[C@@H]7O[C@H](CO)[C@@H](O)[C@H](O[C@@H]8O[C@H](CO)[C@@H](O)[C@H](O)[C@H]8O)[C@H]7O[C@@H]7O[C@H](CO)[C@@H](O)[C@H](O[C@@H]8O[C@H](CO)[C@@H](O)[C@H](O)[C@H]8O)[C@H]7O)[C@H](O)[C@H]6O)[C@H](O)C[C@]5(C)[C@H]4CC[C@]3(C)[C@H]2[C@@H]1C (some centres not stated) [O-METHYLCAPSICOSIDE A] | 1000 µg/mL (≈ 696 µM) | 50 µg/mL (≈ 34.8 µM) | 50 µg/mL (≈ 34.8 µM) | 50 µg/mL (≈ 34.8 µM) | 1000 µg/mL (≈ 696 µM) | > 1000 µg/mL | 50 µg/mL (≈ 34.8 µM) | 50 µg/mL (≈ 34.8 µM) | 125 µg/mL (≈ 87 µM) | 50 µg/mL (≈ 34.8 µM) | 1000 µg/mL (≈ 696 µM) | 1000 µg/mL (≈ 696 µM) | 50 µg/mL (≈ 34.8 µM) | > 1000 µg/mL | 1000 µg/mL (≈ 696 µM) | > 1000 µg/mL | > 1000 µg/mL | > 1000 µg/mL | 125 µg/mL (≈ 87 µM) | > 1000 µg/mL | MIC [8]: 25 µg/mL (≈ 17.4 µM); MIC (Aspergillus niger): > 1000 µg/mL; MIC (Pseudomonas aeruginosa): > 1000 µg/mL; MIC (Hanseniaspora uvarum [9]): 50 µg/mL (≈ 34.8 µM); MIC (Escherichia coli [10]): 1000 µg/mL (≈ 696 µM); MIC [11]: > 1000 µg/mL; MIC (Saccharomyces cerevisiae [12]): 50 µg/mL (≈ 34.8 µM); MIC (Hanseniaspora vineae): 25 µg/mL (≈ 17.4 µM); MIC (Bacillus licheniformis): > 1000 µg/mL; MIC [13]: 1000 µg/mL (≈ 696 µM); MIC (Stutzerimonas stutzeri): > 1000 µg/mL; MIC (Penicillium expansum): 1000 µg/mL (≈ 696 µM); MIC (Trichoderma viride): 250 µg/mL (≈ 174 µM); MIC [14]: 50 µg/mL (≈ 34.8 µM); MIC (Saccharomyces cerevisiae [15]): 50 µg/mL (≈ 34.8 µM); MIC (Hanseniaspora uvarum [16]): 25 µg/mL (≈ 17.4 µM)
